We go through 96 compounds from ChEMBL document CHEMBL4513216, “Probing the Open Global Health Chemical Diversity Library for Multistage-Active Starting Points for Next-Generation Antimalarials” (ACS Infect Dis, 2020).

The data set is described as follows: Toxicity liver stage against HepG2, at 10uM. Type of data set: cell-based. Details: test concentration 10 uM, cell line HepG2-A16-CD81EGFP. The following applies: human, HepG2-A16-CD81EGFP cells; read-out: INHIBITION
An outline of the steps: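 Uninfected HepG2-A16-CD81EGFP cells, 3 × 10^3 per well, 1536-well, plated on prespotted compound at 10 μM final, parasite-free screening media added to match infected plates; puromycin 10 μM positive, DMSO 0.5% negative; run in parallel with 48 h PbLuc assay at 37 °C, 5% CO2; viability by CellTiter-Glo luminescence, normalized to controls.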
For `COCCc1noc(CN(C)c2nc(C)cc(C)n2)n1`, the cytotoxicity at 10 µM was found to be 0.801%.
For `c1cnc(N2CCOCC3(CCCN(CC4CCOCC4)C3)C2)nc1` (stereo unspecified), the cytotoxicity at 10 µM is -8.95%.
On to `CNC(=O)c1ccc(NC2CCN(CC(F)(F)F)C2=O)cc1Cl` (stereo unspecified), for which the cytotoxicity at 10 µM is -1.13%.
As for `CCC(=O)N(CC)C(c1cccnc1)c1ccc2c(c1)CCO2` (stereo unspecified), the cytotoxicity at 10 µM turned out to be 2.94%.
For `CC(=O)NCC(=O)N1CCCC2(CCC(=O)N(CCc3c[nH]cn3)C2)C1` (stereo unspecified) the value was 2.77%; for `CCOc1ccc2cc(C(=O)NCCNc3ccc(C)nn3)[nH]c2c1`, 1.64%; for `CC1CCN(C(=O)c2cccc3ncccc23)CC1`, 4.21%.
`O=C(Cn1c(=O)oc2ccccc21)NCC(O)c1ccc2c(c1)CCO2` (stereo unspecified): the cytotoxicity at 10 µM was -6.81%.
In the case of `O=C(NCc1ccccn1)N1CC=C(c2ccccc2)CC1`, the cytotoxicity at 10 µM was 14.9%.
Take `O=C(C1=CCCC1)N1C[C@@H]2COC[C@]2(COCc2ccncc2)C1`: the cytotoxicity at 10 µM was -96.4%.
For `Cc1cccc(C2(C(=O)NC(C)Cn3ccnc3)CC2)c1` (stereo unspecified), the cytotoxicity at 10 µM was 0.742%.
For `Cc1ccc(CN2CC[C@H]3[C@H](CO[C@H]3CN(C)C)C2)o1`, the cytotoxicity at 10 µM is -129%.
In the case of `Cn1nccc1CCNC(=O)[C@H]1CNC[C@H](C(=O)N2CCCC2)C1`, the cytotoxicity at 10 µM was -133%.
With `CCCN1CC[C@@H]2[C@@H](CO[C@H]2CNC(=O)c2nccn2C)C1`, the cytotoxicity at 10 µM is -111%.
For the compound `CCN(CC(C)C#N)C(=O)CNc1ccc(F)c(C)c1` (stereo unspecified), the cytotoxicity at 10 µM came to 17.5%.
In the case of `CC(C)CN1C(=O)C2(CCN(CC3CCOCC3)C2)c2ccccc21` (stereo unspecified), the cytotoxicity at 10 µM is -71.2%.
As for `CS(=O)(=O)N1C[C@H]2CC[C@@H](C1)N(C(=O)CCc1n[nH]c3c1CCCC3)C2`, the cytotoxicity at 10 µM was 11%.
Under `c1csc(CN2CCC3(COCCN(CC4CC4)C3)C2)n1` (stereo unspecified) stands 1.44%; under `O=S(=O)(c1cccc(Cl)c1)N1C[C@@H]2CCN[C@@H]2C1`, -0.331%.
Under `O=C1COC2(CCN(c3ccccn3)CC2)CN1Cc1ccccn1` stands -0.861%; under `COC1CCN(c2ccc(F)cc2CN(C)S(C)(=O)=O)CC1`, -12.5%; under `CC(C)N1CCCC(C(=O)NCc2noc(Cc3ccccc3)n2)C1` (stereo unspecified), -1.49%.
Take `CS(=O)(=O)N1C[C@@H]2CCN(C(=O)c3cscn3)[C@@H]2C1`: the cytotoxicity at 10 µM was 9.79%.
Regarding `O=C(CN1CCN(c2ccc3nncn3n2)CC1)NC1CCCCC1`, the cytotoxicity at 10 µM is -12.6%.
Take `CC(C)N1CC2(CCC1=O)CCN(C(=O)c1cccc(F)c1F)CC2`: the cytotoxicity at 10 µM was -18.5%.
Under `CC(C)c1nn(C)c(Cl)c1CNCc1ccc2c(c1)OCO2` stands -1.77%.
In the case of `COCc1cccc(CNC(=O)CNc2ccccc2C(C)=O)c1`, the cytotoxicity at 10 µM was 0.529%.
Take `Cc1occc1C(=O)N1CCC2(CC1)CC(c1cccnc1)C(=O)N2C` (stereo unspecified): the cytotoxicity at 10 µM was -7.09%.
For the compound `COC[C@@]12CCO[C@@H]1CCN(Cc1ccccc1F)C2`, the cytotoxicity at 10 µM was -12.9%.
`FC1(F)CCN(Cc2cccnc2)CC12CCN(c1ccccn1)C2` (stereo unspecified): the cytotoxicity at 10 µM was found to be 23%.
`Cn1nc(C2CCCN(Cc3cccs3)C2)c2nccnc21` (stereo unspecified): the cytotoxicity at 10 µM stood at 4.2%.
For `COCC[C@]1(O)CCN(C2CCN(C(=O)C3CCC3)CC2)C[C@H]1C` the value was 0.866%; for `CN1CCC(n2cc3nc(N)[nH]cc-3c2=O)CC1`, 8.6%; for `Cc1cccc(CN2C[C@@H]3COC[C@]3(CNC(=O)C3CC3)C2)c1`, -107%.
Under `CCc1noc(CC)c1CC(=O)N1CCC(C(=O)NC(C)C)CC1` stands -10.9%; under `CC(NC(=O)CCCOc1ccc(F)cc1)c1nnc2n1CCC2` (stereo unspecified), -16.1%; under `COc1ccccc1C(=O)Nc1c(F)c(C(=O)NCCC(C)C)nn1C`, -11.1%.
Consider `Cc1ccc(-c2c[nH]c([C@@H]3COCCN3Cc3ncc[nH]3)n2)cc1`, for which the cytotoxicity at 10 µM worked out at 0.835%.
As for `CCc1[nH]c2c(CNc3cnccn3)cc(F)cc2c1C`, the cytotoxicity at 10 µM was -2.61%.
In the case of `CN(C)C(=O)CCC1CCCN(Cc2ccc(-c3cccnc3)cc2)C1` (stereo unspecified), the cytotoxicity at 10 µM worked out at 4.96%.
Regarding `Cc1cc(N2CCOC(C)(C(=O)N(C)C)C2)ncn1` (stereo unspecified), the cytotoxicity at 10 µM is -0.277%.
For `Cc1cc(CCCC(=O)NC2CCN(C)C2=O)c(C)s1` (stereo unspecified) the value was -0.67%; for `O=C(NCc1nnc2n1CCCC2)c1ccc(C2CCCO2)s1` (stereo unspecified), 15.7%; for `Cc1nc(-c2ccccc2)sc1C(=O)NCCNc1ncccn1`, 0.273%.
For `CCC1(CNC(=O)NC(c2nnc3n2CCC3)C(C)C)CCC1` (stereo unspecified), the cytotoxicity at 10 µM came to 0.864%.
Turning to `Cc1cc(O)n2nc(C3CCN(C(=O)c4ccccn4)CC3)cc2n1`, the cytotoxicity at 10 µM was -3.36%.
In the case of `c1n[nH]cc1CCCN1CCC(OC2CCCCC2)CC1`, the cytotoxicity at 10 µM came out at 2.97%.
As for `CC(C)CN1CC(O)CN(C(=O)c2cccc(C(F)(F)F)c2)CC1=O` (stereo unspecified), the cytotoxicity at 10 µM is -7.08%.
With `Cc1ccc(C(=O)N2C[C@H](NS(C)(=O)=O)[C@@H](C(C)C)C2)cc1F`, the cytotoxicity at 10 µM was -2.36%.
With `CSCC(C)(O)CNc1ccccn1` (stereo unspecified), the cytotoxicity at 10 µM was found to be 8.26%.
Turning to `COc1nn(C)cc1C(=O)NCC(=O)Nc1cccnc1`, the cytotoxicity at 10 µM was -8.75%.
With `CC(=O)N[C@@H]1CN(C2CCN(c3ccccc3F)CC2)C[C@H]1C(C)C`, the cytotoxicity at 10 µM was -14.5%.
In the case of `CN(C)C(=O)CO[C@H]1CN(Cc2cccc(F)c2)[C@@H]2CCCO[C@H]12`, the cytotoxicity at 10 µM was -2.76%.
For `CCOc1ccc(CC(=O)N2CCCC(n3nc(C)nc3C)C2)cc1` (stereo unspecified), the cytotoxicity at 10 µM is -3.18%.
For the compound `Cc1nsc(N2CCN(C(=O)Nc3cccc(C#N)c3)CC2)n1`, the cytotoxicity at 10 µM was -18.7%.
Under `Cc1ccc(CN2CCc3onc(C(=O)N4CCCC4)c3C2)o1` stands 6.28%.
`O=S(=O)(c1cccnc1)N1C[C@@H]2COC[C@]2(COCC2CC2)C1`: the cytotoxicity at 10 µM amounted to 4.83%.
Regarding `CCN(CC1CN(Cc2ccn(C(C)C)n2)CCO1)c1cccnn1` (stereo unspecified), the cytotoxicity at 10 µM stood at 5.06%.
On to `Clc1ccc2nncc(N3CCCCC3)c2c1`, for which the cytotoxicity at 10 µM is -4.34%.
Under `CC(C)(O)CN1CCN(C(=O)COCc2ccccc2Cl)CC1` stands -4.72%; under `CC1CCN(C(=O)c2ccc(N(C)Cc3cnn(C)c3)nc2)CC1`, -13.8%.
For `Cc1cc(C(=O)N2CCCC3(CN(C)C(=O)O3)C2)c2ccc(F)cc2n1` (stereo unspecified), the cytotoxicity at 10 µM is 3.05%.
Regarding `OC(CN1CCN(Cc2nnc(C3CC3)o2)CC1)c1ccccc1` (stereo unspecified), the cytotoxicity at 10 µM is -6.82%.
For `COC[C@@]12CCO[C@@H]1CCN(C(=O)Cc1ccccc1C)C2` the value was 2.05%; for `CC(C)C(NC(=O)Nc1ccccn1)c1cccs1` (stereo unspecified), 2.27%; for `CC(C)Oc1ccc(CN2CCC(Cc3nnc(CO)n3C)CC2)cc1`, 1.24%.
`CCS(=O)(=O)N1CC[C@H]2C(=O)N(Cc3cccnc3)CCO[C@H]2C1`: the cytotoxicity at 10 µM is -80.4%.
On to `CNC(=O)[C@@H](c1ccccc1)N1CCC[C@H]1C(=O)NCc1cccnc1`, for which the cytotoxicity at 10 µM is 2.38%.
As for `Cc1ccc(=O)n(CC2(O)CCN(Cc3c(F)cccc3F)CC2)n1`, the cytotoxicity at 10 µM is -17.6%.
Under `Cn1c(-c2cccs2)nn(CCNS(=O)(=O)c2ccccc2Cl)c1=O` stands -9.48%; under `Cc1cc(C)n(CC(C)CNC(=O)N(C)Cc2cc(C)on2)n1` (stereo unspecified), -10.2%; under `CCCc1nc(N(C)Cc2ccco2)c2c(n1)c(C)nn2CC`, 16.9%.
For the compound `Cc1noc(CN2CCN(CCO)CC2)n1`, the cytotoxicity at 10 µM was 2.17%.
As for `CC(C)[C@H](NC(=O)NC1CCS(=O)(=O)C1)C(=O)NCc1ccccc1` (stereo partly specified), the cytotoxicity at 10 µM worked out at 7.39%.
As to `CO[C@H]1CCN(C(=O)c2cc(C)on2)C[C@@H]1Cc1ccccc1`, the cytotoxicity at 10 µM came out at 4.06%.
On to `COc1ccccc1OCCCc1cc(C#N)ccn1`, for which the cytotoxicity at 10 µM was -11.5%.
For `Fc1cccc(-n2cccn2)c1NCc1nnc(C2CC2)o1`, the cytotoxicity at 10 µM was -5.48%.
In the case of `Cc1ccc(OCC(C)NS(=O)(=O)N(C)C)cc1` (stereo unspecified), the cytotoxicity at 10 µM amounted to 8.81%.
With `COCC1COCCC12CCN(C(=O)COc1ccccc1)CC2` (stereo unspecified), the cytotoxicity at 10 µM was -1.69%.
Take `CC(C)CC(=O)NS(=O)(=O)c1ccc2c(c1)OCCCO2`: the cytotoxicity at 10 µM is -9.02%.
On to `Cc1ncc2c(n1)CN(CC(=O)Nc1nccs1)CC2`, for which the cytotoxicity at 10 µM was -0.586%.
As to `Cc1cn(CC(=O)NC2CCC3(CC2)OCCO3)c2ccccc12`, the cytotoxicity at 10 µM is -1.21%.
Turning to `CCc1nnc(CN2CCc3cnc(C)nc3C2)o1`, the cytotoxicity at 10 µM is -4.04%.
In the case of `Cc1nsc(C(=O)NCCc2ccc(S(N)(=O)=O)cc2)n1`, the cytotoxicity at 10 µM was 7.11%.
`CCn1nc(CC(C)C)cc1C(=O)N1CC[C@@H](O)C1`: the cytotoxicity at 10 µM was 16.5%.
For `Cc1n[nH]c2c1C(c1cnn(C)c1)SCC(=O)N2` (stereo unspecified), the cytotoxicity at 10 µM is 7.7%.
For `CS(=O)(=O)N1CCC(NCC2(N3CCOCC3)CCCCC2)CC1` the value was -3.27%; for `O=S(=O)(c1cccnc1)N1CCC(OCCCc2ccccc2)C1` (stereo unspecified), 9.31%; for `COCCCC1CCCCN1Cc1cnn(C)c1C1CC1` (stereo unspecified), -2.52%.
Under `CC(C)[C@H](NC(=O)Cn1nc2c(cc1=O)CCCC2)C(=O)O` stands 1.85%; under `Cc1[nH]nc(CCC(=O)NCC2CCCN(C3CCCC3)C2)c1C` (stereo unspecified), -7.7%.
For the compound `O=S(=O)(NCCCN1CC=CC1)c1cncc(Cl)c1`, the cytotoxicity at 10 µM is -6.38%.
Consider `CC(c1ccc(F)cc1F)N1CCN(CCC(=O)O)CC1` (stereo unspecified), for which the cytotoxicity at 10 µM is -3.6%.
Under `Cc1cc(C)cc(OCC(=O)N2CCC2)c1` stands 2.01%; under `O=c1cc(CN2CCCC2)nc2n1CCCN(CC1CC1)C2`, -111%; under `Cc1nc(CN2CCCN(C(=O)c3cccn3C)CC2)cs1`, -2.06%.
